Rpn11 block: Rpn11 (human) deubiquitinase inhibition; human 26S proteasome, Ub4-pepOG fluorescence polarization; 20S core pre-blocked with epoxomicin; 0.59% of 360,000 active; inhibition, % at 20 µM; O00487;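 active = inhibition at 20 µM, scaled to each plate's controls, above about 33%, limit read from the data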
Target sequence (O00487 whole entry, looked up): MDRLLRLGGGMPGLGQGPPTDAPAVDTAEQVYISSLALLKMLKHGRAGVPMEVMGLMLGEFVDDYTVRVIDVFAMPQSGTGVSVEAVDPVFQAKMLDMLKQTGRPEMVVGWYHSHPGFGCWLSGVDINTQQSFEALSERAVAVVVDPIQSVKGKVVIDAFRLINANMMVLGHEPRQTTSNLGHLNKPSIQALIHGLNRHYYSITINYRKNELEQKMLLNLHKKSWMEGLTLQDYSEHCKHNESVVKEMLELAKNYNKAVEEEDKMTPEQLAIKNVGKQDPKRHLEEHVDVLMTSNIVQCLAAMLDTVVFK
STEP block: blocks human striatal-enriched tyrosine phosphatase; P54829; recombinant STEP, OMFP fluorogenic substrate, fluorescence; inhibition, % at 20 µM; 0.25% of 360,000 active;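 active = inhibition at 20 µM, scaled per plate between control wells, above about 37%, limit read from the data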;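 note: 0% = DMSO with enzyme and substrate and 100% = substrate only without enzyme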
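Also added – OMFP at 25 µM · Test system – STEP tyrosine phosphatase · Technique – FITC-channel fluorescence of OMFP product · Schedule – 20 min at room temperature, dark · Evaluation – control-normalized % inhibition with plate pattern correction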
LMPTP block: LMPTP (human) inhibition. P24666. inhibition, % at 20 µM. AID 651560. 0.22% of 360,000 active. recombinant LMPTP-A, OMFP fluorogenic substrate, fluorescence intensity;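 active = compounds that cut the enzyme signal by at least half of the control window in the single-dose screen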;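 note: plate controls were DMSO wells with enzyme plus substrate for no effect and substrate without enzyme for full effect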
Target sequence (P24666 whole entry, looked up): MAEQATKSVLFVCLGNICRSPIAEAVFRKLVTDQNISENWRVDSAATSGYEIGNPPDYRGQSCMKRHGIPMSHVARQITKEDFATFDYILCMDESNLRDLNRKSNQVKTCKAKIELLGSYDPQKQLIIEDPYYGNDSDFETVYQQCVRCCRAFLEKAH
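test system = LMPTP-A | amount = 0.625 nM LMPTP-A final | reagent = fluorogenic phosphatase substrate OMFP at 400 µM final | incubation = 50 min at room temperature | benchmarks = no-enzyme low control, uninhibited high control | medium = Bis-Tris pH 6.0, DTT, detergent | signal = fluorescence intensity of OMFP turnover product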
DNMT1 block: blocks human DNA methyltransferase DNMT1; inhibition (reported as % activation of signal), % at 10 µM; 0.83% of 360,000 active; DNMT1 molecular beacon, Hinp1I cleavage, fluorescence; P26358; in the data active = inhibition above about 50%
Scp-1 inhibitor: inhibitors of human Scp-1 phosphatase; Q9GZU7; Recombinant Scp1, phosphopeptide, malachite green phosphate absorbance; inhibition, % at 20 µM; 0.88% of 340,000 active; AID 493091;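 active = inhibition above about 50% at 20 µM, limit read from the data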;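 note: plate controls were DMSO wells with enzyme for no effect and wells lacking enzyme for full effect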
Target sequence (Q9GZU7 76-261 limits assumed): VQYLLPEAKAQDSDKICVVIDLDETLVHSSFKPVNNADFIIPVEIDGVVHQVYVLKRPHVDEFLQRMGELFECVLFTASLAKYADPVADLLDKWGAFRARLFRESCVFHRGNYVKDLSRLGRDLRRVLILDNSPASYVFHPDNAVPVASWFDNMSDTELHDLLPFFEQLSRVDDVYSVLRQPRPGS
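Times: enzyme reaction 45 min at room temperature, colour 5 min, stabilisation 30 min. Material: SCP-1 catalytic fragment, aa 76-261. Medium: Acidic Tris acetate buffer with magnesium and detergent. Signal: colorimetric free-phosphate detection, absorbance 630 nm. Read-out basis: % inhibition of SCP-1 phosphate liberation. Reagent: Phosphorylated 17-residue peptide substrate.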
Scp1 confirm: confirmation of human Scp-1 phosphatase inhibitors. shares compounds with Scp-1 inhibitor. recombinant SCP-1 catalytic domain, phosphate release, malachite green absorbance. inhibition, % at 20 µM. 61% of 2,500 active. AID 540281;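 note: plate controls were DMSO with enzyme for no effect and buffer wells lacking enzyme for full effect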
Scp-1 MG ctr: colorimetric interference in Scp-1 counter-screen. shares compounds with Scp-1 inhibitor. Colorimetric interference counterscreen, malachite green absorbance 630 nm. apparent inhibition (interference), % at 20 µM. 2,500 tested, under 10 active. AID 540313;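 note: compounds added after enzyme reaction finished so only phosphate colour detection is probed; plate controls were DMSO wells with completed Scp-1 reaction for no effect and substrate wells lacking enzyme for full effect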
Scp1 DSF: validation of human Scp-1 inhibitors by thermal shift binding; Recombinant SCP1, Sypro Orange thermal shift Tm; 25% of 1,500 active; thermal shift relative to vanadate control, % at 40 µM; AID 540329; shares compounds with Scp-1 inhibitor;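 active = substances whose mean melting-temperature shift, as a percentage of the reference inhibitor's shift, reaches about 5.3%, limit read from the data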;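 note: 0% = Tm of DMSO wells and 100% = Tm with sodium orthovanadate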
Active calls of the source: *. Shown are actives, neighbours in structure and some others; about 2% of the full set was active somewhere.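 Rule for the calls, unless noted: active = inhibition of at least 30% at 20 µM; inactive = the rest.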

How did O=C(Nc1cccnc1Cl)c1cc2c(s1)-c1ccccc1OC2 do in these assays?
Rpn11 block: -4.6; STEP block: -2.6; LMPTP block: -0.2; DNMT1 block: 12.3; Scp-1 inhibitor: -5.7

Results for Cc1ccc(C(=O)CSc2nnc(-c3ccco3)n2C)cc1 ?
Rpn11 block: -4.0; STEP block: 1.5; LMPTP block: -1.0; DNMT1 block: 1.2; Scp-1 inhibitor: 0.9

How did Cc1ccccc1S(=O)(=O)N(C)C[C@@H]1OCc2ccccc2-c2c(n(C)c3ccccc23)C(=O)N([C@H](C)CO)C[C@@H]1C do in these assays?
Rpn11 block: 2.1; STEP block: 0.2; LMPTP block: -0.7; DNMT1 block: -10.3

Results for COc1cccc2oc3cc(C#CC4(O)CCCCC4)ccc3c(=O)c12 ?
Rpn11 block: 5.3; STEP block: -2.7; LMPTP block: 0.5; DNMT1 block: -2.7; Scp-1 inhibitor: -8.6

What do the screens show for `CC1C(C#N)=C(N)OC2=C1C(=O)CC(c1ccccc1)C2` (stereo unspecified)?
Rpn11 block: 1.1; STEP block: 1.7; LMPTP block: -0.5; DNMT1 block: -1.2; Scp-1 inhibitor: 55.4*; Scp1 confirm: -13.7; Scp-1 MG ctr: -9.3

What do the screens show for `CSc1ncccc1C(=O)N1CCC(C)(C(=O)O)C1` (stereo unspecified)?
Rpn11 block: -5.1; STEP block: -2.6; LMPTP block: -1.2; DNMT1 block: 0.1

How did Cc1nc(NC(=O)c2ccccc2)sc1-c1csc(NCc2ccccc2)n1 do in these assays?
Rpn11 block: 20.5; STEP block: 0.9; LMPTP block: 2.8; DNMT1 block: -14.9; Scp-1 inhibitor: -9.3

What do the screens show for `CCOc1ccc(NC(=O)CN2C(=O)CSc3ccc(S(=O)(=O)N4CCCC4)cc32)cc1`?
Rpn11 block: 3.8; STEP block: 1.7; LMPTP block: 1.1; DNMT1 block: 0.1; Scp-1 inhibitor: 22.9

What do the screens show for `C[n+]1ccccc1/C=C1\Sc2ccccc2N1CCO`?
Rpn11 block: -0.7; STEP block: -0.7; LMPTP block: 5.7; DNMT1 block: 0.3; Scp-1 inhibitor: 19.2

Results for CC(=O)c1ccc(NC(=O)CN2C(=O)COc3ccc(S(=O)(=O)N4CCCC4)cc32)cc1 ?
Rpn11 block: 2.8; STEP block: -1.6; LMPTP block: -1.0; DNMT1 block: 3.1; Scp-1 inhibitor: 69.5*; Scp1 confirm: 47.0*; Scp-1 MG ctr: -7.6; Scp1 DSF: 11.9*

How did CCOc1ccccc1N1CCN(S(=O)(=O)c2ccc3c4c(cccc24)C(=O)N3)CC1 do in these assays?
Rpn11 block: 5.8; STEP block: 6.5; LMPTP block: 8.1; DNMT1 block: 32.4; Scp-1 inhibitor: 61.3*; Scp1 confirm: 50.3*; Scp-1 MG ctr: -8.2; Scp1 DSF: 4.7

Results for CC(=C\c1ccccc1)/C=C1/SC(=S)N(CCCC(=O)O)C1=O ?
Rpn11 block: 9.0; STEP block: 1.3; LMPTP block: 4.3; DNMT1 block: 6.8; Scp-1 inhibitor: -12.3

How did CC(=O)Nc1cccc(-c2ccnc3c2CC(C(=O)NCc2cccc(Cl)c2)O3)c1 (stereo unspecified) do in these assays?
Rpn11 block: -3.4; STEP block: -3.4; LMPTP block: 0.9; DNMT1 block: -3.6

Results for O=C(CCCc1c[nH]c2ccccc12)Nc1ccc2ccccc2c1 ?
Rpn11 block: 3.1; STEP block: 2.7; LMPTP block: 1.3; DNMT1 block: -16.4; Scp-1 inhibitor: 58.5*; Scp1 confirm: -11.1; Scp-1 MG ctr: -5.4

How did CN(C)C(CNC1CC(C)(C)NC(C)(C)C1)c1cccc(F)c1 (stereo unspecified) do in these assays?
Rpn11 block: -2.5; STEP block: -2.8; LMPTP block: -1.5; DNMT1 block: -2.6; Scp-1 inhibitor: -7.7

What do the screens show for `CCCCn1c(SCC(=O)NC2CC2)nc2ccccc2c1=O`?
Rpn11 block: 3.0; STEP block: 1.6; LMPTP block: -0.1; DNMT1 block: -1.6; Scp-1 inhibitor: -2.0

How did O=C(O)CCSc1nnc(SCC(=O)NC2CCS(=O)(=O)C2)s1 (stereo unspecified) do in these assays?
Rpn11 block: 2.3; STEP block: -2.7; LMPTP block: -0.4; DNMT1 block: 4.2; Scp-1 inhibitor: 101.4*; Scp1 confirm: -10.8; Scp-1 MG ctr: -18.6

Results for C=CC#CC1(O)CC(C)[N+](C)(C)CC1C (stereo unspecified) ?
Rpn11 block: 2.2; STEP block: -0.9; LMPTP block: -2.6; DNMT1 block: 5.4; Scp-1 inhibitor: 103.7*; Scp1 confirm: 77.7*; Scp-1 MG ctr: -15.0; Scp1 DSF: -25.6

Results for O=C(O)CN1C(=O)/C(=C\c2ccccc2OCc2ccc(Cl)cc2)SC1=S ?
Rpn11 block: 5.3; STEP block: 10.0; LMPTP block: 2.2; DNMT1 block: 2.8; Scp-1 inhibitor: 9.0

Results for Cc1cc2c([nH]c3ccccc32)c(C)n1 ?
Rpn11 block: -6.2; STEP block: 2.8; LMPTP block: 2.9; DNMT1 block: -2.1; Scp-1 inhibitor: -2.4

Results for O=C1CNC(=O)c2cc(Cl)ccc2N1 ?
Rpn11 block: -5.5; STEP block: 1.0; LMPTP block: -1.5; DNMT1 block: 3.8

How did CN1CCN(S(=O)(=O)c2cccc(C(=O)N(C)CC(=O)Nc3ccc(F)c(F)c3F)c2)CC1 do in these assays?
Rpn11 block: -3.7; STEP block: 2.9; LMPTP block: -0.4; DNMT1 block: 1.8; Scp-1 inhibitor: 94.7*; Scp1 confirm: 17.4; Scp-1 MG ctr: -9.0

Results for CCCCn1c2c(c(=N)c3c1CCC3)CCC2 ?
Rpn11 block: -0.5; STEP block: -3.1; LMPTP block: 0.5; DNMT1 block: 0.9; Scp-1 inhibitor: 93.8*; Scp1 confirm: -11.4; Scp-1 MG ctr: -15.3

How did Cc1cc(C(=O)O)cc(S(=O)(=O)NNC(=O)c2cccs2)c1C do in these assays?
Rpn11 block: 8.7; STEP block: 1.8; LMPTP block: -0.7; DNMT1 block: 3.0; Scp-1 inhibitor: 53.3*; Scp1 confirm: -7.1; Scp-1 MG ctr: -13.1

Results for CCCc1cc(=O)oc2cc(OCC(=O)NC(Cc3c[nH]c4ccc(O)cc34)C(=O)O)c(Cl)cc12 (stereo unspecified) ?
Rpn11 block: -8.1; STEP block: 0.5; LMPTP block: -0.2; DNMT1 block: 3.3; Scp-1 inhibitor: 55.5*; Scp1 confirm: 51.0*; Scp-1 MG ctr: 0.9; Scp1 DSF: 11.3*

Screens from PubChem.
